Our source for the Activity values is ChEMBL document CHEMBL3272172, “Inhibition of the activity of the luteinizing hormone-releasing hormone (LH-RH) by analogues with variations at positions 2, 3, and 6 and the carboxyl terminus” (J Med Chem, 1977).

Square brackets hold non-standard residues; d marks the D form. Peptide text beside a SMILES is read from it. pGlu = O=C1CC[C@@H](C(=O)O)N1

Assay [1] deals with T1, Gonadotropin-releasing hormone receptor (Rattus norvegicus) (UniProt P30969).
T1 sequence (whole entry): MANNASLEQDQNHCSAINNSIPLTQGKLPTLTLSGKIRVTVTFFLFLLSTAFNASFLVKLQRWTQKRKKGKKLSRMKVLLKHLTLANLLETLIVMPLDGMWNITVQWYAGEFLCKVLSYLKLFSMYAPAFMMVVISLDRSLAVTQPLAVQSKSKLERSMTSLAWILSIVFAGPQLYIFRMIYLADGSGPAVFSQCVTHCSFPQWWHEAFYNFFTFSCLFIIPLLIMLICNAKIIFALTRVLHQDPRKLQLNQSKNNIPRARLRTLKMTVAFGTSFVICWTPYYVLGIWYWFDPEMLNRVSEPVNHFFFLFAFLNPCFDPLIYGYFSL
Nature of the assay: Antagonist activity at LH-RH receptor in Sprague-Dawley rat pituitary gland assessed as change in LH-RH-induced follicle-stimulating hormone release at 100 ug/ml preincubated for 2 hrs followed by LH-RH addition at 5th and 6th hr 5 mins post drug addition and measured every hour for 4 hrs by RIA. In outline: (§1)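 Two pituitaries from 20-day-old female rats were incubated in 1 mL lactated Ringer's at 37 °C with shaking for 6 h, with medium replaced hourly. Analogue was added in hours 3–6. LH-RH at 0.3 ng/mL was added in hours 5–6, 5 min after the analogue. LH and FSH were measured by RIA against the LER-1240-2 or FSH standard and reported as Δ ng/mL ± SEM with p values.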

For assay [2], the target named is T1, Gonadotropin-releasing hormone receptor (Rattus norvegicus). Nature of the assay: Antagonist activity at LH-RH receptor in Sprague-Dawley rat pituitary gland assessed as change in LH-RH-induced follicle-stimulating hormone release at 10 ug/ml preincubated for 2 hrs followed by LH-RH addition at 5th and 6th hr 5 mins post drug addition and measured every hour for 4 hrs by RIA. In outline: as §1

The target is the same in assay [3]. The experiment in a line: Antagonist activity at LH-RH receptor in Sprague-Dawley rat pituitary gland assessed as change in LH-RH-induced follicle-stimulating hormone release at 1 ug/ml preincubated for 2 hrs followed by LH-RH addition at 5th and 6th hr 5 mins post drug addition and measured every hour for 4 hrs by RIA. In outline: as §1
Assay [4] shares this target. Nature of the assay: Antagonist activity at LH-RH receptor in Sprague-Dawley rat pituitary gland assessed as change in LH-RH-induced luteinizing hormone release at 10 ug/ml preincubated for 2 hrs followed by LH-RH addition at 5th and 6th hr 5 mins post drug addition and measured every hour for 4 hrs by RIA. In outline: as §1
Assay [5] has the same target. Nature of the assay: Agonist activity at LH-RH receptor in Sprague-Dawley rat pituitary gland assessed as change in luteinizing hormone release at 100 ug/ml incubated for 4 hrs measured every hour for 4 hrs by RIA. The method, boiled down: (§2)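 Two pituitaries from 20-day-old female rats per beaker, in 1 mL lactated Ringer's at 37 °C with shaking, 6 h total. Medium was replaced hourly. After two preincubation hours the analogue was present alone in hours 3–6 (peptide in µg/mL of medium). LH and FSH were measured by RIA as ng of LH-LER-1240-2 or FSH standard, given as Δ ± SEM with p values.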

Assay [6] shares this target. Nature of the assay: Antagonist activity at LH-RH receptor in Sprague-Dawley rat pituitary gland assessed as change in LH-RH-induced luteinizing hormone release at 1 ug/ml preincubated for 2 hrs followed by LH-RH addition at 5th and 6th hr 5 mins post drug addition and measured every hour for 4 hrs by RIA. In outline:
as §1

Assay [7] has the same target. The experiment in a line: Agonist activity at LH-RH receptor in Sprague-Dawley rat pituitary gland assessed as change in follicle-stimulating hormone release at 100 ug/ml incubated for 4 hrs measured every hour for 4 hrs by RIA. The method, boiled down:
as §2

Assay [8] has the same target. The experiment in a line: Antagonist activity at LH-RH receptor in Sprague-Dawley rat pituitary gland assessed as change in LH-RH-induced luteinizing hormone release at 100 ug/ml preincubated for 2 hrs followed by LH-RH addition at 5th and 6th hr 5 mins post drug addition and measured every hour for 4 hrs by RIA. The method, boiled down:
as §1

Turning to `CCNC(=O)[C@@H]1CCCN1C(=O)[C@H](CCCNC(=N)N)NC(=O)[C@H](CC(C)C)NC(=O)[C@@H](C)NC(=O)[C@H](Cc1ccc(O)cc1)NC(=O)[C@H](CO)NC(=O)[C@H](C)NC(=O)[C@H](CC)NC(=O)[C@@H]1CCC(=O)N1`, the Activity in assay [1] is 1780 ng/mL; in assay [2], 2970 ng/mL; in assay [3], 2610 ng/mL; in assay [4], 56 ng/mL; in assay [5], -3 ng/mL; in assay [6], 157 ng/mL. In addition, the Activity came to 184 ng/mL in assay [7] and 62 ng/mL in assay [8].

As for `CC(C)C[C@H](NC(=O)[C@@H]1CCC(=O)N1)C(=O)N[C@@H](C)C(=O)N[C@@H](CO)C(=O)N[C@@H](Cc1ccc(O)cc1)C(=O)N[C@H](C)C(=O)N[C@@H](CC(C)C)C(=O)N[C@@H](CCCNC(=N)N)C(=O)N1CCC[C@H]1C(=O)NCC(N)=O`, the Activity in assay [1] came to 5850 ng/mL; in assay [2] it was 8150 ng/mL; in assay [3], 7020 ng/mL; in assay [4], 149 ng/mL; in assay [5], 13 ng/mL; in assay [6], 230 ng/mL. Also, the Activity was -351 ng/mL in assay [7] and 115 ng/mL in assay [8].

With `CC(C)C[C@H](NC(=O)CNC(=O)[C@H](Cc1ccc(O)cc1)NC(=O)[C@H](CO)NC(=O)[C@H](CO)NC(=O)[C@H](CC(C)C)NC(=O)[C@@H]1CCC(=O)N1)C(=O)N[C@@H](CCCNC(=N)N)C(=O)N1CCC[C@H]1C(=O)NCC(N)=O` ([pGlu]LSSYGLRPG-NH2), the Activity in assay [2] is 6540 ng/mL; in assay [4] it was 88 ng/mL; in assay [5], -7 ng/mL; in assay [7], -367 ng/mL; in assay [8], 90 ng/mL.

In the case of `CC(C)C[C@H](NC(=O)CNC(=O)[C@H](Cc1ccc(O)cc1)NC(=O)[C@H](CO)NC(=O)[C@H](CC(C)C)NC(=O)[C@@H](NC(=O)[C@@H]1CCC(=O)N1)[C@@H](C)O)C(=O)N[C@@H](CCCNC(=N)N)C(=O)N1CCC[C@H]1C(=O)NCC(N)=O` ([pGlu]TLSYGLRPG-NH2), the Activity came out at 3230 ng/mL in assay [1]; 3080 ng/mL in assay [2]; 180 ng/mL in assay [4]; 14 ng/mL in assay [5]; 699 ng/mL in assay [7]; 180 ng/mL in assay [8].

Consider `CC(C)C[C@H](NC(=O)CNC(=O)[C@H](Cc1ccc(O)cc1)NC(=O)[C@H](CO)NC(=O)[C@H](CC(N)=O)NC(=O)[C@H](CC(C)C)NC(=O)[C@@H]1CCC(=O)N1)C(=O)N[C@@H](CCCNC(=N)N)C(=O)N1CCC[C@H]1C(=O)NCC(N)=O` ([pGlu]LNSYGLRPG-NH2), for which the Activity in assay [1] is 2300 ng/mL; in assay [5], 18 ng/mL; in assay [7] it was -1270 ng/mL; in assay [8], 185 ng/mL.

Turning to `CCNC(=O)[C@@H]1CCCN1C(=O)[C@H](CCCNC(=N)N)NC(=O)[C@H](CC(C)C)NC(=O)[C@@H](C)NC(=O)[C@H](Cc1ccc(O)cc1)NC(=O)[C@H](CO)NC(=O)[C@H](C)NC(=O)[C@@H](NC(=O)[C@@H]1CCC(=O)N1)[C@@H](C)CC`, the Activity in assay [1] amounted to 1910 ng/mL; in assay [5] it was 42 ng/mL; in assay [7], 1020 ng/mL; in assay [8], 49 ng/mL.
